Measurements published in PMC8451688 (Journal of Enzyme Inhibition and Medicinal Chemistry, 2021).
Like-named read-outs stand apart in the source and are kept apart here.

Columns and labels:
A549 cells [1] = test: cells; type: cell-based, human; details: mean of triplicate; for IC50 (%inhibition ± SD) A549: Table 3
PC-3 cells = type: cell-based, human; details: Table 3; MTT; mean of triplicate
NRK-52E cells = type: cell-based; details: Table 3; normal rat kidney cell line; MTT
HepG2 cells = type: cell-based, human; details: Table 3; MTT; mean of triplicate
A549 cells [2] = test: Cell cycle analysis by PI flow cytometry; type: cell-based, human; details: 24 h
Method in brief: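 A549 cells were treated for 24 h with test compound at 0, 4 or 8 µM, with 0.1% DMSO as control. Cells were collected and washed twice in cold PBS, then fixed in cold 70% ethanol overnight at 4 °C. They were treated with 1 mg/mL RNase A for 30 min at 37 °C, stained with PI for 30 min at 4 °C in the dark, and analysed by flow cytometry.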

[3] = Homo sapiens, A549, read-out: IC50 A549, MTT

O=C(CN1C(=O)/C(=C/c2ccccc2)SC1=S)Nc1ccccc1 [I1, (Z)-2–(5-benzylidene-4-oxo-2-thioxothiazolidin-3-yl)-N-phenylacetamide]
IC50 (A549 cells [1]; [3]): 11.3 ± 1.5 µM
IC50 (%inhibition ± SD) A549 (A549 cells [1]; MTT): 11.3 ± 1.50%
IC50 (%inhibition ± SD) PC-3 (PC-3 cells): 21.7 ± 2.89%
IC50 (%inhibition ± SD) NRK-52E (NRK-52E cells): 13.1 ± 3.58%
IC50 (%inhibition ± SD) HepG2 (HepG2 cells): 24.7 ± 8.91%

O=C(CN1C(=O)/C(=C/c2ccccc2F)SC1=S)Nc1ccccc1 [I2, (Z)-2–(5-(2-fluorobenzylidene)-4-oxo-2-thioxothiazolidin-3-yl)-N-phenylacetamide]
IC50 (A549 cells [1]; read-out: IC50 A549, MTT): 22.7 ± 5.45 µM

O=C(CN1C(=O)/C(=C/c2ccccc2O)SC1=S)Nc1ccccc1 [I4, (Z)-2–(5-(2-hydroxybenzylidene)-4-oxo-2-thioxothiazolidin-3-yl)-N-phenylacetamide]
IC50 (A549 cells [1]; [3]): 15.8 ± 3.03 µM

COc1ccccc1/C=C1\SC(=S)N(CC(=O)Nc2ccccc2)C1=O [I5, (Z)-2–(5-(2-methoxybenzylidene)-4-oxo-2-thioxothiazolidin-3-yl)-N-phenylacetamide]
IC50 (A549 cells [1]; [3]): 13.4 ± 5.03 µM
IC50 (%inhibition ± SD) A549 (A549 cells [1]; MTT): 13.4 ± 5.03%
IC50 (%inhibition ± SD) NRK-52E (NRK-52E cells): 17.4 ± 4.57%
IC50 (%inhibition ± SD) HepG2 (HepG2 cells): 36.4 ± 8.00%

O=C(CN1C(=O)/C(=C/c2cccc([N+](=O)[O-])c2)SC1=S)Nc1ccccc1 [I6, (Z)-2–(5-(3-nitrobenzylidene)-4-oxo-2-thioxothiazolidin-3-yl)-N-phenylacetamide]
IC50 (A549 cells [1]; [3]): 22.9 ± 2.07 µM

O=C(CN1C(=O)/C(=C/c2cccc(F)c2)SC1=S)Nc1ccccc1 [I7, (Z)-2–(5-(3-fluorobenzylidene)-4-oxo-2-thioxothiazolidin-3-yl)-N-phenylacetamide]
IC50 (A549 cells [1]; [3]): 29.6 ± 3.72 µM

O=C(CN1C(=O)/C(=C/c2cccc(Cl)c2)SC1=S)Nc1ccccc1 [I8, (Z)-2–(5-(3-chlorobenzylidene)-4-oxo-2-thioxothiazolidin-3-yl)-N-phenylacetamide]
IC50 (A549 cells [1]; [3]): 31 ± 2.21 µM

O=C(CN1C(=O)/C(=C/c2cccc(O)c2)SC1=S)Nc1ccccc1 [I10, (Z)-2–(5-(3-hydroxybenzylidene)-4-oxo-2-thioxothiazolidin-3-yl)-N-phenylacetamide]
IC50 (A549 cells [1]; [3]): 42.8 ± 6.5 µM

O=C(CN1C(=O)/C(=C/c2ccc([N+](=O)[O-])cc2)SC1=S)Nc1ccccc1 [I12, (Z)-2–(5-(4-nitrobenzylidene)-4-oxo-2-thioxothiazolidin-3-yl)-N-phenylacetamide]
IC50 (A549 cells [1]; [3]): 23.6 ± 3 µM

O=C(CN1C(=O)/C(=C/c2ccc(C(F)(F)F)cc2)SC1=S)Nc1ccccc1 [I13, (Z)-2-(4-oxo-2-thioxo-5-(4-(trifluoromethyl)benzylidene)thiazolidin-3-yl)-N-phenylacetamide]
IC50 (A549 cells [1]; [3]): 20.1 ± 3.13 µM

O=C(CN1C(=O)/C(=C/c2ccc(F)cc2)SC1=S)Nc1ccccc1 [I14, (Z)-2–(5-(4-fluorobenzylidene)-4-oxo-2-thioxothiazolidin-3-yl)-N-phenylacetamide]
IC50 (A549 cells [1]; [3]): 18.8 ± 3.31 µM

O=C(CN1C(=O)/C(=C/c2ccc(Cl)cc2)SC1=S)Nc1ccccc1 [I15, (Z)-2–(5-(4-chlorobenzylidene)-4-oxo-2-thioxothiazolidin-3-yl)-N-phenylacetamide]
IC50 (%inhibition ± SD) PC-3 (PC-3 cells): 17.6 ± 2.51%
IC50 (%inhibition ± SD) NRK-52E (NRK-52E cells): 15.1 ± 2.45%
IC50 (%inhibition ± SD) HepG2 (HepG2 cells): 20.6 ± 5.19%

O=C(CN1C(=O)/C(=C/c2ccc(O)cc2)SC1=S)Nc1ccccc1 [I16, (Z)-2-(5-(4-hydroxybenzylidene)-4-oxo-2-thioxothiazolidin-3-yl)-N-phenylacetamide]
IC50 (A549 cells [1]; [3]): 16.8 ± 3.66 µM

CC(C)c1ccc(/C=C2\SC(=S)N(CC(=O)Nc3ccccc3)C2=O)cc1 [I17, (Z)-2-(5-(4-isopropylbenzylidene)-4-oxo-2-thioxothiazolidin-3-yl)-N-phenylacetamide]
IC50 (A549 cells [1]; [3]): 20.7 ± 3.33 µM

CCOc1ccc(/C=C2\SC(=S)N(CC(=O)Nc3ccccc3)C2=O)cc1 [I19, (Z)-2-(5-(4-ethoxybenzylidene)-4-oxo-2-thioxothiazolidin-3-yl)-N-phenylacetamide]
IC50 (%inhibition ± SD) PC-3 (PC-3 cells): 18.1 ± 3.68%
IC50 (%inhibition ± SD) NRK-52E (NRK-52E cells): 11.0 ± 3.10%
IC50 (%inhibition ± SD) HepG2 (HepG2 cells): 18.8 ± 5.40%

O=C(CN1C(=O)/C(=C/c2ccc(Cl)cc2Cl)SC1=S)Nc1ccccc1 [I21, (Z)-2-(5-(2,4-dichlorobenzylidene)-4-oxo-2-thioxothiazolidin-3-yl)-N-phenylacetamide]
IC50 (A549 cells [1]; [3]): 36.9 ± 1.36 µM

O=C(CN1C(=O)/C(=C/C2CC2)SC1=S)Nc1ccccc1 [I23, (Z)-2-(5-(cyclopropylmethylene)-4-oxo-2-thioxothiazolidin-3-yl)-N-phenylacetamide]
IC50 (A549 cells [1]; [3]): 15.7 ± 0.98 µM

O=C(CN1C(=O)/C(=C/c2ccco2)SC1=S)Nc1ccccc1 [I24, (Z)-2-(5-(furan-2-ylmethylene)-4-oxo-2-thioxothiazolidin-3-yl)-N-phenylacetamide]
IC50 (%inhibition ± SD) PC-3 (PC-3 cells): 25.1 ± 3.39%
IC50 (%inhibition ± SD) NRK-52E (NRK-52E cells): 20.1 ± 2.12%

O=C(CN1C(=O)/C(=C/c2cccs2)SC1=S)Nc1ccccc1 [I25, (Z)-2–(4-oxo-5-(thiophen-2-ylmethylene)-2-thioxothiazolidin-3-yl)-N-phenylacetamide]
IC50 (A549 cells [1]; [3]): 16 ± 3.46 µM

O=C(CN1C(=O)/C(=C/c2ccc[nH]2)SC1=S)Nc1ccccc1 [I26, (Z)-2-(5-((1H-pyrrol-2-yl)methylene)-4-oxo-2-thioxothiazolidin-3-yl)-N-phenylacetamide]
IC50 (A549 cells [1]; [3]): 20 ± 4.25 µM

O=C(CN1C(=O)/C(=C/c2ccccn2)SC1=S)Nc1ccccc1 [I28, (Z)-2-(4-oxo-5-(pyridin-2-ylmethylene)-2-thioxothiazolidin-3-yl)-N-phenylacetamide]
IC50 (A549 cells [1]; [3]): 17.3 ± 3.9 µM

O=C(CN1C(=O)/C(=C/c2ccncc2)SC1=S)Nc1ccccc1 [I29, (Z)-2-(4-oxo-5-(pyridin-4-ylmethylene)-2-thioxothiazolidin-3-yl)-N-phenylacetamide]
IC50 (A549 cells [1]; [3]): 26.4 ± 8 µM

COc1cccc(NC(=O)CN2C(=O)/C(=C/c3ccccc3)SC2=S)c1 [I30, (Z)-2-(5-benzylidene-4-oxo-2-thioxothiazolidin-3-yl)-N-(3-methoxyphenyl)acetamide]
IC50 (A549 cells [1]; [3]): 22.1 ± 3.41 µM

COc1cccc(NC(=O)CN2C(=O)/C(=C/C3CC3)SC2=S)c1 [I32, (Z)-2–(5-(cyclopropylmethylene)-4-oxo-2-thioxothiazolidin-3-yl)-N-(3-methoxyphenyl)acetamide]
IC50 (A549 cells [1]; [3]): 39.1 ± 5.62 µM

COc1cccc(NC(=O)CN2C(=O)/C(=C/c3ccco3)SC2=S)c1 [I33, (Z)-2–(5-(furan-2-ylmethylene)-4-oxo-2-thioxothiazolidin-3-yl)-N-(3-methoxyphenyl)acetamide]
IC50 (A549 cells [1]; [3]): 46.5 ± 7.31 µM

COc1cccc(NC(=O)CN2C(=O)/C(=C/c3cccs3)SC2=S)c1 [I34, (Z)-N-(3-methoxyphenyl)-2–(4-oxo-5-(thiophen-2-ylmethylene)-2-thioxothiazolidin-3-yl)acetamide]
IC50 (A549 cells [1]; [3]): 17.8 ± 3.75 µM

(Z)-2-(5-(2-hydroxy-3-methoxybenzylidene)-4-oxo-2-thioxothiazolidin-3-yl)-N-phenylacetamide [I22]
IC50 (A549 cells [1]; read-out: IC50 A549, MTT): 84.9 ± 9 µM

(Z)-2-(5-(4-(dimethylamino)benzylidene)-4-oxo-2-thioxothiazolidin-3-yl)-N-phenylacetamide [I20]
IC50 (%inhibition ± SD) A549 (A549 cells [1]; MTT): 7.00 ± 1.06%
IC50 (A549 cells [1]; read-out: IC50 A549, MTT): 7 ± 1.06 µM
IC50 (%inhibition ± SD) PC-3 (PC-3 cells): 19.9 ± 5.56%
percentage of cells in G2/M (A549 cells [2]; A549, 4 µM): 10.92%
percentage of cells in G2/M (A549 cells [2]; A549, 8 µM): 15.45%
IC50 (%inhibition ± SD) NRK-52E (NRK-52E cells): 14.7 ± 1.58%
IC50 (%inhibition ± SD) HepG2 (HepG2 cells): 20.3 ± 2.93%

(Z)-2-(5-(cyclohex-2-en-1-ylmethylene)-4-oxo-2-thioxothiazolidin-3-yl)-N-phenylacetamide [I27]
IC50 (A549 cells [1]; read-out: IC50 A549, MTT): 51.3 ± 9.09 µM
